Test results as given in ChEMBL document CHEMBL2034972, “Synthesis, biological evaluation, and structure-activity relationships of N-benzoyl-2-hydroxybenzamides as agents active against P. falciparum (K1 strain), Trypanosomes, and Leishmania” (J Med Chem, 2012).
Values after ≈ are worked out from the molar mass of the structure shown.

How the values were obtained:
[1] = Selectivity index, ratio of IC50 for rat L6 cells to IC50 for intracellular amastigote stage of Trypanosoma cruzi Tulahuen C2C4; assay type: toxicity, cell-based; settings: read-out: Ratio IC50
Method in brief: (§1)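 Selectivity index is calculated as the L6 myoblast IC50 divided by the IC50 against the respective parasite. Both IC50s are in µg/mL and are means of two independent determinations.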

[2] = system: Plasmodium falciparum; assay: Antimalarial activity against chloroquine and pyrimethamine-resistant Plasmodium falciparum […] assessed as [3H]-hypoxanthine incorporation after 48 hrs by liquid scintillation counting; assay type: functional, organism-based
Method in brief: (§2)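 In vitro screens of parasites and host cells: T. b. rhodesiense STIB900 trypomastigotes, T. cruzi Tulahuen C4 intracellular amastigotes, L. donovani MHOM-ET-67/L82 axenic amastigotes, P. falciparum K1 erythrocytic stage, and L6 rat skeletal myoblasts […] for toxicity. […] Values are means of two independent determinations.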

[3] = Selectivity index, ratio of IC50 for rat L6 cells to IC50 for axenic amastigote stage of Leishmania donovani MHOM/ET/67/L82; assay type: toxicity, cell-based; settings: read-out: Ratio IC50; method in brief: as §1
[4] = system: Trypanosoma cruzi; assay: Antitrypanosomal activity against intracellular amastigote stage of Trypanosoma cruzi Tulahuen C2C4 infected in rat L6 cells after 96 hrs by spectrophotometric analysis; assay type: functional, organism-based; settings: Tulahuen C2C4, L6, 96 h
Method in brief: (§3)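 In vitro screens of parasites and host cells: T. b. rhodesiense STIB900 trypomastigotes, T. cruzi Tulahuen C4 intracellular amastigotes, L. donovani MHOM-ET-67/L82 axenic amastigotes, P. falciparum K1 erythrocytic stage, and L6 rat skeletal myoblasts […] for toxicity. Values are means of two independent determinations.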

[5] = system: L6; assay: Cytotoxicity against rat L6 cells after 72 hrs by alamar blue assay; assay type: cell-based; settings: L6, 72 h; method in brief: as §2
[6] = system: Trypanosoma brucei rhodesiense; assay: Antitrypanosomal activity against trypomastigotes of Trypanosoma brucei rhodesiense […] after 72 hrs by alamar blue assay; assay type: functional, organism-based; settings: STIB 900, L6, 72 h; method in brief: as §2
[7] = Selectivity index, ratio of IC50 for rat L6 cells to IC50 for trypomastigotes of Trypanosoma brucei rhodesiense STIB 900; assay type: toxicity, cell-based; settings: read-out: Ratio IC50; method in brief: as §1
[8] = system: Leishmania donovani; assay: Antileishmanial activity against axenic amastigote stage of Leishmania donovani […] after 72 hrs by alamar blue assay; assay type: functional, organism-based; settings: MHOM/ET/67/L82, L6, 72 h; method in brief: as §3
[9] = Selectivity index, ratio of IC50 for rat L6 cells to IC50 for chloroquine and pyrimethamine-resistant Plasmodium falciparum K1; assay type: toxicity, cell-based; settings: read-out: Ratio IC50; method in brief: as §1

Row | Compound | selectivity ratio [1] | IC50 [2] [µg/mL] | selectivity ratio [3] | IC50 [4] [µg/mL] | IC50 [5] [µg/mL] | IC50 [6] [µg/mL] | selectivity ratio [7] | IC50 [8] [µg/mL] | selectivity ratio [9]
1 | COc1ccc(C(=O)NC(=O)c2ccccc2O)cc1 | 1.3 | 1.6 (≈ 5.9 µM) | 23 | 31 (≈ 114 µM) | 39 (≈ 144 µM) | 50 (≈ 184 µM) | 0.78 | 1.7 (≈ 6.27 µM) | 24
2 | CCc1ccc(C(=O)Nc2cn(C(C)=O)c3ccccc23)cc1 | < 0.81 | 23 (≈ 75.1 µM) | < 0.46 | 28 (≈ 91.4 µM) | 23 (≈ 75.1 µM) | > 50 | < 0.46 | > 50 | 1
3 | CN(C)c1ccc(C(=O)NC(=O)c2ccccc2O)cc1 | 1.4 | 0.49 (≈ 1.72 µM) | 3 | 37 (≈ 130 µM) | 54 (≈ 190 µM) | 81 (≈ 285 µM) | 0.66 | 18 (≈ 63.3 µM) | 110
4 | O=C(NC(=O)c1ccccc1O)c1ccccc1O | 2.8 | 1.1 (≈ 4.28 µM) | 21 | 14 (≈ 54.4 µM) | 39 (≈ 152 µM) | 62 (≈ 241 µM) | 0.63 | 1.9 (≈ 7.39 µM) | 36
5 | O=C(CCCCCCC(=O)Nc1ccc(C(=O)NC(=O)c2ccccc2O)cc1)NO | > 2.1 | 3.5 (≈ 8.19 µM) | – | 49 (≈ 115 µM) | > 100 | 65 (≈ 152 µM) | > 1.5 | > 100 | > 29
6 | CCc1ccc(C(=O)n2c(=O)oc3ccccc3c2=O)cc1 | 3 | 6.9 (≈ 23.4 µM) | 13 | 8.8 (≈ 29.8 µM) | 26 (≈ 88 µM) | 83 (≈ 281 µM) | 0.31 | 1.9 (≈ 6.43 µM) | 3.7
7 | O=C(NC(=O)c1ccccc1O)c1ccc(-c2ccccc2)cc1 | > 13 | 3.9 (≈ 12.3 µM) | > 14 | 7.7 (≈ 24.3 µM) | > 100 | 87 (≈ 274 µM) | > 1.2 | 7.4 (≈ 23.3 µM) | > 26
8 | CS(=O)(=O)c1ccc(C(=O)NC(=O)c2ccccc2O)cc1 | > 2 | 38 (≈ 119 µM) | – | 51 (≈ 160 µM) | > 100 | > 100 | – | > 100 | > 2.7
9 | CCc1ccc(NC(=O)NC(=O)c2ccccc2O)cc1 | 0.95 | 26 (≈ 91.4 µM) | 0.7 | 74 (≈ 260 µM) | 70 (≈ 246 µM) | 36 (≈ 127 µM) | 2 | 100 (≈ 352 µM) | 2.8
10 | O=C(NC(=O)C1CCCCC1)c1ccccc1O | 3.4 | 13 (≈ 52.6 µM) | 9.2 | 16 (≈ 64.7 µM) | 55 (≈ 222 µM) | > 100 | < 0.55 | 6 (≈ 24.3 µM) | 4.4
11 | CC(C)c1ccc(C(=O)NC(=O)c2ccccc2O)cc1 | 9.5 | 1.5 (≈ 5.29 µM) | 14 | 2 (≈ 7.06 µM) | 19 (≈ 67.1 µM) | 65 (≈ 229 µM) | 0.29 | 1.3 (≈ 4.59 µM) | 12
12 | COC(=O)CCC(=O)Nc1ccc(C(=O)NC(=O)c2ccccc2O)cc1 | – | 21 (≈ 56.7 µM) | > 2.3 | > 50 | > 50 | > 50 | – | 22 (≈ 59.4 µM) | > 2.4
13 | CCc1ccc(C(=O)NC(=S)c2ccccc2O)cc1 | 1.7 | 4.2 (≈ 14.7 µM) | 3.3 | 10 (≈ 35 µM) | 17 (≈ 59.6 µM) | 61 (≈ 214 µM) | 0.28 | 5.3 (≈ 18.6 µM) | 4.1
14 | CCc1ccc(C(=O)Nc2n[nH]c3ccccc23)cc1 | – | 8.5 (≈ 32 µM) | – | 8.9 (≈ 33.5 µM) | 8.2 (≈ 30.9 µM) | 8.2 (≈ 30.9 µM) | – | 3 (≈ 11.3 µM) | –
15 | Nc1nc(N)nc(Nc2ccc([As]3SCC(CO)S3)cc2)n1 (stereo not given) [MELARSOPROL] | – | – | – | – | – | 0.005 | – | – | –
16 | CCN(CC)c1ccc(C(=O)NC(=O)c2ccccc2O)cc1 | – | 0.005 (≈ 0.016 µM) | – | 2.8 (≈ 8.96 µM) | 8.2 (≈ 26.3 µM) | > 50 | – | 0.91 (≈ 2.91 µM) | –
17 | O=C(NC(=O)c1ccccc1O)c1ccc(N2CCOCC2)cc1 | – | 0.18 (≈ 0.552 µM) | > 3.1 | > 50 | > 50 | > 50 | – | 16 (≈ 49 µM) | > 272
